In ChEMBL document CHEMBL4673384, “Studying Histone Deacetylase Inhibition and Apoptosis Induction of Psammaplin A Monomers with Modified Thiol Group” (ACS Med Chem Lett, 2021) one finds Activity, viability and inhibition data, which are given here for three molecules.

Activity calls are given as the source filed them. No cut-off for these calls is given here.

A short description of data set [1]: Antitumor activity against mouse LL/2 cells inoculated in C57BL/6J mouse assessed as tumor growth inhibition at 100 mg/kg, ip administered for 12 days. The format is functional, Lewis lung carcinoma. Further details: scale not given: the % may be the effect or the level left. Particulars: time 12 day.
The nature of data set [2]: Antitumor activity against mouse LL/2 cells inoculated in C57BL/6J mouse assessed as reduction of tumor weight at 100 mg/kg, ip administered for 12 days and measured at day 14 (reference value: 1.2 +/- 0.3 g). The following applies: time 12 day. The format is functional, Lewis lung carcinoma.
Data set [3] can be described thus: Toxicity in mouse LL/2 cells inoculated C57BL/6J mouse assessed as effect on body weight by measuring end body weight at 100 mg/kg, ip administered for 12 days and measured for every 2 days (reference value: 17.8 +/- 0.7 g). The following applies: in vivo, 288 h, time 12 day. In kind it is organism-based.
Data set [4] relates to HL-60. As to the kind of experiment: Induction of apoptosis in human HL-60 cells assessed as necrotic cells at 8 uM incubated for 24 hrs by propidium iodide and annexin-V FITC staining based FACS analysis (reference value: 0.5 %). In kind it is functional.
The test system of data set [5] is HL-60. In words: Induction of apoptosis in human HL-60 cells assessed as late apoptotic cells at 8 uM incubated for 24 hrs by propidium iodide and annexin-V FITC staining based FACS analysis (reference value: 4.2 %). The format is functional.
Data set [6] has as its system HL-60. As to the kind of experiment: Induction of apoptosis in human HL-60 cells assessed as viable cells at 8 uM incubated for 24 hrs by propidium iodide and annexin-V FITC staining based FACS analysis (reference value: 92.05 %). The following applies: read-out: Activity. The format is functional.
Data set [7] has as its system HL-60. In words: Induction of apoptosis in human HL-60 cells assessed as necrotic cells at 1 uM incubated for 24 hrs by propidium iodide and annexin-V FITC staining based FACS analysis (reference value: 0.5 %). In kind it is functional.
Data set [8] has as its system HL-60. In words: Induction of apoptosis in human HL-60 cells assessed as early apoptotic cells at 1 uM incubated for 24 hrs by propidium iodide and annexin-V FITC staining based FACS analysis (reference value: 2.9 %). The format is functional.
For data set [9], the system named is HL-60. As to the kind of experiment: Induction of apoptosis in human HL-60 cells assessed as viable cells at 1 uM incubated for 24 hrs by propidium iodide and annexin-V FITC staining based FACS analysis (reference value: 92.5 %). The format is functional. The following applies: read-out: Activity.
A further data set deals with Histone deacetylase 2 (Homo sapiens, UniProt Q92769). In words: Inhibition of HDAC2 in human HL-60 cells assessed as increase in Ac-H3 level at 0.5 to 2 uM incubated for 24 hrs by Western blot analysis. In kind it is cell-based. Particulars: dose 0.5-2 µM. A digest of the protocol: (§1)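 Compound given to HL-60 cells for 24 h at the stated concentrations, then lysed. Acetyl-histone H3 and acetyl-α-tubulin levels were read by Western blot, with total H3, α-tubulin or β-actin as references.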
Chain of Histone deacetylase 2 (Q92769 whole entry): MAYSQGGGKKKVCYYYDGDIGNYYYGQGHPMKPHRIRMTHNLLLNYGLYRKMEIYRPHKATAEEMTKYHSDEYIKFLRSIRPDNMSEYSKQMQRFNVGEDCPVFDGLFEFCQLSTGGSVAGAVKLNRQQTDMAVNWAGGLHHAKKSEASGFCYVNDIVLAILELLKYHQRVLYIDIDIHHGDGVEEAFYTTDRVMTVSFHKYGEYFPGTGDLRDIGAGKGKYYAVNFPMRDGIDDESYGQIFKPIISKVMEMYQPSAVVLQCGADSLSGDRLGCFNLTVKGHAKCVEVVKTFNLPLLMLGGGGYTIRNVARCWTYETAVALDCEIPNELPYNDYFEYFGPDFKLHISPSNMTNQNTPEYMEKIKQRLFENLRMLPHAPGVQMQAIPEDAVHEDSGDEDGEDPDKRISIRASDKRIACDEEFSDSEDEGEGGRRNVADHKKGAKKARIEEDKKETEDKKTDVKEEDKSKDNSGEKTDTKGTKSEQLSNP

Data set [10] deals with T1, Protein deacetylase HDAC6 (Homo sapiens) (UniProt Q9UBN7).
T1 sequence (whole entry): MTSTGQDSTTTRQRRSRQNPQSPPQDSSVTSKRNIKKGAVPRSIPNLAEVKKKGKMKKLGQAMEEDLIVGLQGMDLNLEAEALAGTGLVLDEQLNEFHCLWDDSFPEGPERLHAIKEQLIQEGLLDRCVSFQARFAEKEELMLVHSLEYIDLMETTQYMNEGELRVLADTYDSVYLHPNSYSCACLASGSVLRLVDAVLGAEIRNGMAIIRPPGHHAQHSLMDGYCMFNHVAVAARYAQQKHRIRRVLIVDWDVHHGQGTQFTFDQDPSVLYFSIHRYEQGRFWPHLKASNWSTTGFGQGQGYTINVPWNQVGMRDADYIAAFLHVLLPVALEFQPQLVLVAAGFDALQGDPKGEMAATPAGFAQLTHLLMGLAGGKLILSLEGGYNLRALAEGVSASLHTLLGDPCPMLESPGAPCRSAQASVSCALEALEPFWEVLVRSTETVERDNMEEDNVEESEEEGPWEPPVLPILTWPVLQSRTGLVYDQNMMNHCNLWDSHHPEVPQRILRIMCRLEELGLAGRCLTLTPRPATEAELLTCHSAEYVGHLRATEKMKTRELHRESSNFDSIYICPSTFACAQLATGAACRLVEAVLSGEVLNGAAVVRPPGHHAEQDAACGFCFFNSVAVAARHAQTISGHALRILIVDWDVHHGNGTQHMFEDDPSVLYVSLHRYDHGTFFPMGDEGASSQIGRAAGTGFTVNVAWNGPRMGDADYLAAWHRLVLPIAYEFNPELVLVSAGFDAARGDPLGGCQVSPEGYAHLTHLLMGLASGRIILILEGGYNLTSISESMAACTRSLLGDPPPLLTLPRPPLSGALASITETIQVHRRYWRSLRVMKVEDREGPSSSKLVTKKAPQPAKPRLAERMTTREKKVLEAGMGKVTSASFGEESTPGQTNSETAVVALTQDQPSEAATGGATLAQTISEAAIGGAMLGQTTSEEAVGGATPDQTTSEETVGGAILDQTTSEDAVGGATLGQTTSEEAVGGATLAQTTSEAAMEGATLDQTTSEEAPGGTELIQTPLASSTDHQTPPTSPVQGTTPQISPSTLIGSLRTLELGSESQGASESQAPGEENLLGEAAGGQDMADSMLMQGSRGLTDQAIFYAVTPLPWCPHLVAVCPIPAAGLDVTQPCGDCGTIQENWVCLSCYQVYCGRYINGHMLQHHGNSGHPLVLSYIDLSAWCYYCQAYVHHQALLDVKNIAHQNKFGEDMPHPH
As to the kind of experiment: Inhibition of HDAC6 in human HL-60 cells assessed as increase in acetylated alpha tubulin level at 0.5 uM after 24 hrs by Western blot analysis. In kind it is cell-based. The gist of the method:
as §1

Data set [11] deals with HL-60. As to the kind of experiment: Induction of apoptosis in human HL-60 cells assessed as cleavage of caspase-9 at 0.5 to 2 uM after 24 hrs Western blot analysis. In kind it is functional, cell-based. The following applies: dose 0.5-2 µM. The gist of the method: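 HL-60 cells were treated for 24 h at the indicated concentrations, then analysed by Western blot. Blots were probed for cleavage of PARP and caspase-3, -8 and -9. Ac-H3, Ac-α-tubulin and β-actin were also detected, with β-actin as the loading reference.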

Data set [12] deals with HL-60. As to the kind of experiment: Induction of apoptosis in human HL-60 cells assessed as necrotic cells at 2 uM incubated for 24 hrs by propidium iodide and annexin-V FITC staining based FACS analysis (reference value: 0.3 %). In kind it is functional.
The test system of data set [13] is HL-60. In words: Induction of apoptosis in human HL-60 cells assessed as early apoptotic cells at 2 uM incubated for 24 hrs by propidium iodide and annexin-V FITC staining based FACS analysis (reference value: 2.8 %). In kind it is functional.
In data set [14] the test system is HL-60. In words: Induction of apoptosis in human HL-60 cells assessed as necrotic cells at 1 uM incubated for 24 hrs by propidium iodide and annexin-V FITC staining based FACS analysis (reference value: 0.3 %). In kind it is functional.
Data set [15] has as its system HL-60. In words: Induction of apoptosis in human HL-60 cells assessed as late apoptotic cells at 1 uM incubated for 24 hrs by propidium iodide and annexin-V FITC staining based FACS analysis (reference value: 4.8 %). The format is functional.
For data set [16], the system named is HL-60. As to the kind of experiment: Induction of apoptosis in human HL-60 cells assessed as necrotic cells at 0.5 uM incubated for 24 hrs by propidium iodide and annexin-V FITC staining based FACS analysis (reference value: 0.3 %). The format is functional.
In data set [17] the test system is HL-60. In words: Induction of apoptosis in human HL-60 cells assessed as early apoptotic cells at 0.5 uM incubated for 24 hrs by propidium iodide and annexin-V FITC staining based FACS analysis (reference value: 2.8 %). The format is functional.

In the case of `O=C(NCCS)/C(Cc1ccc(O)c(Br)c1)=N/O`, the Activity in [1] turned out to be 62%; in data set [2] it was 0.5 g; in [3] it was 16.9 g; with HL-60 [4] it was 3.3%; in the data set on HL-60 [5], 25.1%. Besides, the viability at 8 µM in the data set with HL-60 [6] was 68.3%.
As to `O=C(NCCSSCCNC(=O)/C(Cc1ccc(O)c(Br)c1)=N/O)/C(Cc1ccc(O)c(Br)c1)=N/O` [PSAMMAPLIN A], the figures for the Activity with HL-60 [7] and in the data set with HL-60 [8] were 0.8% and 2.6%, respectively. The viability at 1 µM with HL-60 [9] was found to be 88.8%.
Turning to `O=C(CCNC(=O)/C(Cc1ccc(O)c(Br)c1)=N/O)NO`, the inhibition entry (on Histone deacetylase 2; in [10]) was “Active” throughout. Further, the result in the data set on HL-60 [11] was Active. In addition, the Activity is on record as 0.8% in the data set on HL-60 [12]; 7.3% in the data set on HL-60 [13]; 0.5% with HL-60 [14]; 12.6% in the data set with HL-60 [15]; 0.2% in the data set on HL-60 [16]; 1.9% in the data set on HL-60 [17].
